The text below walks through data of ChEMBL document CHEMBL1926567, “Triterpenoids as inhibitors of erythrocytic and liver stages of Plasmodium infections” (Bioorg Med Chem, 2011).

Each structure is given as a SMILES string. Activity calls are given as the source filed them. The rule behind the calls is not given here.

In data set [1] the test system is Hepatocyte. In words: Cytotoxicity against mouse primary hepatocytes at 15 uM after 24 hrs by alamar blue fluorescence assay. It counts as cell-based. An outline of the steps:
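Mouse primary hepatocytes incubated with compounds for 24 h, then with AlamarBlue-containing medium for 1 h before fluorescence reading. Signal normalized to cells treated with 500 μM H2O2 as positive control and compared with a DMSO control at the amount present in the highest drug concentration.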
In general terms: Alamar Blue is a resazurin reagent that responds to reducing activity.

Data set [2] in a line: Selectivity index, ratio of IC50 for human MCF7 cells to IC50 for chloroquine-resistant Plasmodium falciparum Dd2. It counts as toxicity, cell-based. The settings on record: read-out: Ratio IC50. An outline of the steps: (§1)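 MCF-7 cells were grown in RPMI 1640 with 10% heat-inactivated horse serum and 2 mM L-glutamine. Cells (2×10^4 per well) were exposed to increasing compound concentrations for 24 h at 37 °C, then given MTT for 4 h and SDS overnight; OD read at 550 nm (ref 630 nm). Growth-inhibition IC50 from three experiments.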

For data set [3], the system named is MCF7. Description: Cytotoxicity against human MCF7 cells after 24 hrs by MTT assay. The class given is cell-based. The settings on record: MCF7, 24 h. The method, boiled down: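 MCF-7 cells grown in RPMI 1640 with 10% heat-inactivated horse serum and 2 mM L-glutamine at 37 °C, 5% CO2. 2×10^4 cells/well exposed to increasing compound concentrations for 24 h. MTT added for 4 h, then 10% SDS overnight; OD at 550 nm (reference 630 nm). Percent growth inhibition calculated relative to cell and medium controls; IC50 given as mean ± SD of three experiments.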
Background: Tetrazolium dyes change colour on reduction, which living cells bring about.

Data set [4] concerns Plasmodium falciparum. In words: Antimalarial activity against chloroquine-resistant Plasmodium falciparum Dd2 infected in erythrocytes after 48 hrs by SYBR green 1-based fluorescence assay. It counts as functional, organism-based. The settings on record: Dd2, 48 h. An outline of the steps: (§2)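 P. falciparum (3D7 or Dd2) grown in fresh human erythrocytes in RPMI 1640 with 25 mM HEPES, 6.8 mM hypoxanthine and 10% AlbuMAX II, at 37 °C under 5% O2, 3–5% CO2 and N2. Ring-stage cultures at 1% parasitaemia and 2% haematocrit were exposed in duplicate to 0.156–100 µg/mL (from DMSO stocks) for 48 h at 37 °C. SYBR Green I lysis buffer was then added for 1 h in the dark; fluorescence read at ex 485/em 535 nm. IC50 is the mean of three independent experiments.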

Data set [5] relates to Plasmodium berghei. In words: Antimalarial activity against transgenic Plasmodium berghei expressing PbGFP-Luc-con infected in human HuH7 cells assessed as reduction of parasite motility at 15 uM by luciferase based assay. It counts as functional, organism-based. The settings on record: Huh-7.
Data set [6] in a line: Selectivity index, ratio of IC50 for human MCF7 cells to IC50 for chloroquine-sensitive Plasmodium falciparum 3D7. It counts as toxicity, cell-based. The settings on record: read-out: Ratio IC50. An outline of the steps: as §1
Data set [7] deals with Plasmodium berghei. Description: Antimalarial activity against liver stage of transgenic Plasmodium berghei expressing PbGFP-Luc-con infected in human HuH7 cells at 1 to 15 uM after 48 hrs by bioluminescence method. The settings on record: Huh-7. The class given is functional, organism-based. An outline of the steps: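 Huh-7 human hepatoma cells (12×10^3/well) seeded the day before; compounds at 1, 5 and 15 uM added 1 h before sporozoites of luciferase-expressing P. berghei PbGFP-Luc_con, freshly dissected from infected female Anopheles stephensi salivary glands. Plates centrifuged 1700g for 5 min after sporozoite addition. Luminescence read 48 h post-infection versus DMSO controls. Primaquine positive control; three independent measurements.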

The test system of data set [8] is Huh-7. In words: Cytotoxicity against human HuH7 cells at 15 uM by alamar blue fluorescence assay. It counts as cell-based. The settings on record: huh-7, 15 µM. The method, boiled down:
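Huh-7 cells cultured in RPMI 1640 with 10% FCS and 10 mM HEPES pH 7 at 37 °C, 5% CO2. Cells seeded the day before, exposed to compounds (1, 5, 15 uM) and infected in parallel with the liver-stage assay. Viability read as AlamarBlue fluorescence (cell confluency), compared with DMSO controls; three independent measurements.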

In data set [9] the test system is Plasmodium berghei. Description: Antimalarial activity against transgenic Plasmodium berghei expressing PbGFP-Luc-con infected in human HuH7 cells assessed as reduction of parasite invasion at 15 uM by luciferase based assay. The class given is functional, organism-based. The settings on record: Huh-7.
In data set [10] the test system is Plasmodium falciparum. Description: Antimalarial activity against chloroquine-sensitive Plasmodium falciparum 3D7 infected in erythrocytes after 48 hrs by SYBR green 1-based fluorescence assay. The class given is functional, organism-based. The settings on record: 3D7, 48 h. The method, boiled down: as §2
Data set [11] has as its system Plasmodium berghei. In words: Antimalarial activity against transgenic Plasmodium berghei expressing PbGFP-Luc-con infected in human HuH7 cells assessed as reduction of intracellular liver stage development at 15 uM by luciferase based assay. It counts as functional, organism-based. The settings on record: Huh-7.
The subject of data set [12] is Plasmodium falciparum. In words: Ratio of balsaminol-F IC50 to compound IC50 for chloroquine-sensitive Plasmodium falciparum 3D7. It counts as functional.
Data set [13] concerns Plasmodium falciparum. In words: Ratio of balsaminol-F IC50 to compound IC50 for chloroquine-resistant Plasmodium falciparum Dd2. The class given is functional.

In the case of `CC(C)=C[C@H](O)C[C@@H](C)[C@H]1CC[C@@]2(C)[C@@H]3[C@@H](O)C=C4[C@@H](CC[C@H](O)C4(C)C)[C@]3(C)CC[C@]12C` (relative stereo) [BALSAMINOL F], the Activity entry in data set [1] and in data set [8] was “Toxic” in each case. The selectivity ratio in data set [2] was 1.4; in data set [6], 1.5. For the same compound, the IC50 was determined as 27.3 µM in data set [3], 20 µM in data set [4] and 18 µM in [10]. The result in data set [5] and in data set [9] was inactive. Further, the result in data set [7] and in data set [11] was Active.

`CC(C)=C[C@H](O)C[C@@H](C)[C@H]1CC[C@@]2(C)[C@@H]3[C@@H](O[C@@H]4O[C@H](CO)[C@@H](O)[C@@H](O)[C@H]4O)C=C4[C@@H](CC[C@H](O)C4(C)C)[C@]3(C)CC[C@]12C` (relative stereo) [BALSAMINOSIDE B]: the Activity result in data set [1] and in [8] was “Toxic” in each case. For the same compound, the selectivity ratio came out at 2.3 in data set [2] and 4.8 in data set [6]. Also, the IC50 in data set [3] is 14.2 µM; in [4], 6.3 µM; in [10] it was 2.9 µM. Further, the result in data set [5] and in data set [9] was inactive. The result in [7] and in [11] was Active.

In the case of `CC(C)=C[C@H](O)C[C@@H](C)[C@H]1CC[C@@]2(C)[C@@H]3[C@@H](O[C@@H]4O[C@H](CO)[C@@H](O)[C@H](O)[C@H]4O)C=C4[C@@H](CC[C@H](O)C4(C)C)[C@]3(C)CC[C@]12C` [BALSAMINOSIDE C], the selectivity ratio in data set [2] was 3.3; in data set [6], 7. Besides, the IC50 stood at 23.9 µM in data set [3], 7.2 µM in [4] and 3.4 µM in data set [10]. In data set [7], the result was Active.

With `CO[C@H]1C=C2[C@@H](CC[C@H](O)C2(C)C)[C@]2(C)CC[C@]3(C)[C@@H]([C@H](C)CC(C=C(C)C)O[C@@H]4O[C@H](CO)[C@@H](O)[C@H](O)[C@H]4O)CC[C@@]3(C)[C@H]12` (some centres not stated) [KUGUAGLYCOSIDE A], the selectivity ratio in data set [2] stood at 2.9; in [6], 3.5. In addition, the results for the IC50 in data set [3], in [4] and in data set [10] were 13.5 µM, 4.7 µM and 3.9 µM, respectively.

Regarding `CC(=O)O[C@H]1C=C2[C@@H](CC[C@H](OC(C)=O)C2(C)C)[C@]2(C)CC[C@]3(C)[C@@H]([C@H](C)C[C@H](C=C(C)C)OC(C)=O)CC[C@@]3(C)[C@H]12` [TRIACETYLBALSAMINOL F], the Activity entry in data set [1] and in data set [8] was “Non-toxic” each time. Moreover, the values for the selectivity ratio in [2] and in data set [6] were over 343 and over 162, respectively. Further, the IC50 in [3] is over 133 µM; in data set [4] it was 0.4 µM; in data set [10] it was 0.8 µM. The “Ratio IC50” value in [12] was 22.5; in data set [13] it was 50. Besides, the outcome in data set [5] and in data set [9] was inactive. In addition, the outcome in [7] and in data set [11] was Active.

For the compound `CC(C)=C[C@@H](C[C@@H](C)[C@H]1CC[C@@]2(C)[C@@H]3[C@@H](OC(=O)c4ccccc4)C=C4[C@@H](CC[C@H](OC(=O)c5ccccc5)C4(C)C)[C@]3(C)CC[C@]12C)OC(=O)c1ccccc1` [TRIBENZOYLBALSAMINOL F], the selectivity ratio in data set [2] was over 2; in data set [6], over 2.3. The IC50 in data set [3] is over 133 µM; in data set [4] it was 68.4 µM; in data set [10], 57.3 µM. Moreover, the result in [7] was Active.

The IC50 is the point on the concentration scale where inhibition reaches its midpoint.
